pIC50: −log10 of the molar value.
Columns and labels:
GlnA4Sc = molecular target: T1, GlnA4Sc (Streptomyces coelicolor, UniProt O88070); assay: GlnA4Sc enzyme activity assay; assay type: biochemical
T1 sequence (O88070 1-462): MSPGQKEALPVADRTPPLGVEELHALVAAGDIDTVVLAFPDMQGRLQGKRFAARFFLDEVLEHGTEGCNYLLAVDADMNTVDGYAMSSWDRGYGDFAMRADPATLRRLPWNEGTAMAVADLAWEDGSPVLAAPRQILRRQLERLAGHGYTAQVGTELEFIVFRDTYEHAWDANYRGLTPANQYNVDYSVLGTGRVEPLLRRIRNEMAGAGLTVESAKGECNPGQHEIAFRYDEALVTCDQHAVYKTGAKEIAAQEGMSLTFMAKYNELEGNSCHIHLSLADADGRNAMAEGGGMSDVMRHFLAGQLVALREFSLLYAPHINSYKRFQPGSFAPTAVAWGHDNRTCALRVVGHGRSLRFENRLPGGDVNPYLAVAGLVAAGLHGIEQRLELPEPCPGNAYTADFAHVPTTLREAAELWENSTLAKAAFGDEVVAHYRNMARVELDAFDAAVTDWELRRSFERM

GlnA1Mt = GlnA1Mt (Mycobacterium tuberculosis, UniProt P9WN39); assay type: biochemical; conditions: at 5 mM (SI Figure 2)
GlnA1Mt, sequence (P9WN39 whole entry): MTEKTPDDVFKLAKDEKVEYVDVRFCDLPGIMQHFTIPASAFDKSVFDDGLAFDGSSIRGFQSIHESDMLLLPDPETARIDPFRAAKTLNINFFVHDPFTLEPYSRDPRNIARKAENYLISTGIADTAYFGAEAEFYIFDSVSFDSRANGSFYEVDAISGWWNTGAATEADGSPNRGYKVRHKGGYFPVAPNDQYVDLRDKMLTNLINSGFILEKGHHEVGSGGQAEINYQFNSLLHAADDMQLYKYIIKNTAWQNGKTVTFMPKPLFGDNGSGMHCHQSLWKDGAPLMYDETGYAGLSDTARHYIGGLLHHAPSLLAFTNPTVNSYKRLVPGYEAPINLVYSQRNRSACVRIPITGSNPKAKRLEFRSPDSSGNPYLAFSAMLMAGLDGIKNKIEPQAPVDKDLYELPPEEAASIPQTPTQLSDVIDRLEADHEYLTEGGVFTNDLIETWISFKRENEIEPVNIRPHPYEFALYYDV

S. coelicolor M145 = assay: S. coelicolor growth assay; assay type: cell-based, Streptomyces coelicolor
In short: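 S. coelicolor M145 grown in defined Evans medium with 25 mM ammonium chloride, L-glutamine or ethanolamine hydrochloride as sole nitrogen source. Test compound added at final 100, 50, 25, 12.5, 6.25, 3.125, 1.562, 0.781 or 0 μM. Cultures shaken at 180 rpm for 7 days at 30 °C. Phase-contrast images taken at x400; hyphae thickness used to quantify growth.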

| SMILES | pIC50 (GlnA4Sc) | Activity against GlnA1Mt (in words) (GlnA1Mt) | Hyphae thickness with additional glutamine (rescue) (S. coelicolor M145; 100 μM inhibitor, additional glutamine as alternative nitrogen source) | Non-specific toxic effects (in words) (S. coelicolor M145; 100 μM, glutamine rescue control experiment) | Size of mycelial agglomerates (in words) (S. coelicolor M145; lowest tested concentration 0.78 μM, ethanolamine as nitrogen source) | Inhibition of GlnA4Sc activity (in words) (GlnA4Sc; Figure 1a/1b) |
| --- | --- | --- | --- | --- | --- | --- |
| N=S(=O)(CCCO)CC[C@H](N)C(=O)O (stereo partly drawn) [7 b, (2S)‐2‐Amino‐4‐(3‐hydroxypropylsulfonimidoyl)butanoic acid] | 4.91 | neither 7 b nor 8 showed activity | 1.11 μm | excludes any non‐specific toxic effects | reduced the size of the mycelial agglomerates | – |
| N=S(=O)(CCO)CC[C@H](N)C(=O)O (stereo partly drawn) [7 a, (2S)‐2‐Amino‐4‐(2‐hydroxyethylsulfonimidoyl)butanoic acid] | 2.66 | – | – | – | – | – |
| CS(=O)(CC[C@H](N)C(=O)O)=NCCO (stereo partly drawn) [compound 8, (2S)‐2‐Amino‐4‐(N‐(2‐hydroxyethyl)‐methylsulfonimidoyl)butanoic acid] | 3.18 | neither 7 b nor 8 showed activity | – | – | – | inhibited |
| N=S(=O)(CCCCO)CC[C@H](N)C(=O)O (stereo partly drawn) [7 c, (2S)‐2‐Amino‐4‐(4‐hydroxybutylsulfonimidoyl)butanoic acid] | 4.10 | – | – | – | – | – |

— paper PMC9826267 (Chembiochem, 2022)
